According to ChEMBL document CHEMBL1123760, “Synthesis and oral antifungal activity of novel azolylpropanolones and related compounds” (1987):
Values after ≈ are worked out from the molar mass of the structure shown.

What was measured:
Assay type in all cases: functional
[1] = test system: Aspergillus fumigatus; experiment: In vitro antifungal activity against Aspergillus fumigatus
Procedure, shortened: (§1)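 Broth microdilution MIC in Sabouraud's glucose broth; final inocula 1 × 10^5 cells/mL (yeast) or 1 × 10^5 conidia/mL (mold and dermatophyte).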

[2] = test system: Candida albicans; experiment: In vitro antifungal activity against Candida albicans; procedure, shortened: as §1
[3] = test system: Candida albicans; experiment: Minimum effective concentration for inhibition of pseudomycelium formation in Candida albicans; conditions: for minimal effective concentration: Candida albicans, read-out: MEC
Procedure, shortened: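 C. albicans KE-2 (clinical isolate) at a final 1 × 10^6 yeast cells/mL in EMEM with 20% calf serum; compounds diluted by the same microtiter system as for MICs. After incubation, wells were Giemsa-stained (5% in phosphate buffer) and read by microscope. MEC is the lowest concentration preventing typical pseudomycelium formation.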

[4] = test system: Trichophyton benhamiae; experiment: In vitro antifungal activity against Trichophyton asteroides; procedure, shortened: as §1
[5] = Aspergillus fumigatus, read-out: MIC
[6] = Candida albicans, read-out: MIC
[7] = Trichophyton benhamiae, read-out: MIC

Row | SMILES | MIC [1, 5] [µg/mL] | MIC [2, 6] [µg/mL] | minimal effective concentration [3] [µg/mL] | MIC [4, 7] [µg/mL] | MEC [3] [µg/mL] | MIC [4] [µg/mL] | MIC [1] [µg/mL] | MIC [2] [µg/mL]
1 | O=S1O[C@H](c2ccc(Cl)cc2)[C@@](Cn2cncn2)(c2ccc(Cl)cc2Cl)O1 (some centres not stated) | 25 (≈ 56.2 µM) | 50 (≈ 112 µM) | 0.16 | 0.1 (≈ 0.225 µM) |  |  |  | 
2 | O=C(c1ccc(Cl)cc1)C(O)(Cn1cnnc1)c1ccc(Cl)cc1 (configuration not stated) | > 100 | > 100 | > 20 | 50 (≈ 138 µM) |  |  |  | 
3 | Clc1ccc([C@H]2OCO[C@]2(Cn2cncn2)c2ccc(Cl)cc2Cl)cc1 | 0.2 (≈ 0.487 µM) | 50 (≈ 122 µM) | 0.02 | 0.1 (≈ 0.243 µM) |  |  |  | 
4 | COc1ccccc1C(O)C(O)(Cn1cncn1)c1ccccc1OC (configuration not stated) | > 100 | > 100 | 10 | 3.1 (≈ 8.72 µM) |  |  |  | 
5 | O=C(c1ccc(Cl)cc1)C(O)(Cn1cncn1)c1ccccc1Cl (configuration not stated) | > 100 | > 100 | 10 | 0.8 (≈ 2.21 µM) |  |  |  | 
6 | O=C(c1ccc(Cl)cc1Cl)C(O)(Cn1cnnc1)c1ccc(Cl)cc1Cl (configuration not stated) | > 100 | > 100 | > 20 | 25 (≈ 58 µM) |  |  |  | 
7 | O=C1O[C@H](c2ccccc2)[C@@](Cn2ccnc2)(c2ccc(Cl)cc2Cl)O1 | 20 (≈ 51.4 µM) | 100 (≈ 257 µM) | 0.16 | 0.1 (≈ 0.257 µM) |  |  |  | 
8 | O=C(c1ccc(Cl)cc1)C(O)(Cn1ccnc1)c1ccc(Cl)cc1 (configuration not stated) | > 100 | > 100 | 20 | 0.1 (≈ 0.277 µM) |  |  |  | 
9 | COc1ccc(C(O)C(O)(Cn2cncn2)c2ccc(OC)cc2)cc1 (configuration not stated) | > 100 | > 100 | > 20 | 25 (≈ 70.3 µM) |  |  |  | 
10 | CC(C)C(O)(Cn1cncn1)C(=O)c1ccc(Cl)cc1 (configuration not stated) | 100 (≈ 340 µM) | > 100 | 0.63 | 0.2 (≈ 0.681 µM) |  |  |  | 
11 | CC(O)(c1ccc(Cl)cc1)C(O)(Cn1ccnc1)c1ccc(F)cc1 (configuration not stated) | > 100 | > 100 | 10 | 1.6 (≈ 4.43 µM) |  |  |  | 
12 | OC(c1ccc(Cl)cc1Cl)C(O)(Cn1cncn1)c1ccc(F)cc1 (configuration not stated) | > 100 | > 100 | 0.31 | 0.1 (≈ 0.262 µM) |  |  |  | 
13 | O=C(c1ccc(Cl)cc1Cl)C(O)(Cc1ccccc1)Cn1cncn1 (configuration not stated) | > 100 | > 100 | 5 | 1.6 (≈ 4.25 µM) |  |  |  | 
14 | O=C1O[C@H](c2ccc(Cl)cc2)[C@](Cn2cncn2)(c2ccc(Cl)cc2Cl)O1 (relative stereo) | > 100 | > 100 |  |  | >20 | 25 (≈ 58.9 µM) |  | 
15 | OC(c1ccc(Cl)cc1)C(O)(Cn1cncn1)c1ccc(Cl)cc1 (stereo in doubt; 89) | > 100 | 50 (≈ 137 µM) |  |  | 20 | 12.5 (≈ 34.3 µM) |  | 
16 | CC(C)C(O)C(O)(Cn1cncn1)c1ccc(Cl)cc1 (stereo in doubt; 100) | > 100 | > 100 |  |  | 0.16 | 0.8 (≈ 2.7 µM) |  | 
17 | OC(c1ccc(F)cc1)C(O)(Cn1cncn1)c1ccc(Cl)cc1 (stereo in doubt; 103) | > 100 | > 100 |  |  | 0.31 | 0.8 (≈ 2.3 µM) |  | 
18 | OC(c1ccc(F)cc1)C(O)(Cn1cncn1)c1ccc(Cl)cc1Cl (stereo in doubt; 105) |  |  |  |  | 5 | 25 (≈ 65.4 µM) | >100 | >100
19 | CCCC(O)C(O)(Cn1cncn1)c1ccc(Cl)cc1 (stereo in doubt; 107) | > 100 | > 100 | 0.16 |  |  | 6.3 (≈ 21.3 µM) |  | 

Row | SMILES | MIC [1, 5] [µg/mL] | MIC [2, 6] [µg/mL] | minimal effective concentration [3] [µg/mL] | MIC [4, 7] [µg/mL] | MEC [3] [µg/mL] | MIC [4] [µg/mL] | MIC [1] [µg/mL] | MIC [2] [µg/mL]
20 | OC(c1ccc(Cl)cc1)C(O)(Cn1cncn1)c1ccc(Cl)cc1Cl (stereo in doubt; 108) |  | > 100 |  |  | 0.04 | 0.1 (≈ 0.251 µM) | 25 (≈ 62.7 µM) | 
21 | OC(c1ccc(Cl)cc1)C(O)(Cn1cncn1)c1ccc(Cl)cc1Cl (stereo in doubt; 109) |  |  |  |  | 20 | 12.5 (≈ 31.4 µM) | >100 | 100 (≈ 251 µM)
22 | O=C1O[C@H](c2ccc(Cl)cc2)[C@@](Cn2cncn2)(c2ccc(Cl)cc2Cl)O1 (stereo in doubt; 115) | > 100 | > 100 | 0.04 | 0.2 (≈ 0.471 µM) |  |  |  | 
23 | CC(O)(c1ccc(F)cc1)C(O)(Cn1cncn1)c1ccc(F)cc1 (stereo in doubt; 161) |  | > 100 |  | 0.2 (≈ 0.579 µM) | 2.5 |  | 100 (≈ 290 µM) | 
24 | CC(O)(c1ccc(F)cc1)C(O)(Cn1cncn1)c1ccc(Cl)cc1 (stereo in doubt; 163) | > 100 | 100 (≈ 276 µM) |  | 0.2 (≈ 0.553 µM) | 0.63 |  |  | 
25 | OC(Cn1cncn1)(c1ccc(F)cc1)C(O)(c1ccccc1)c1ccc(F)cc1 (stereo in doubt; 165) | > 100 | > 100 | > 20 |  |  | 25 (≈ 61.4 µM) |  | 
26 | CC(O)(c1ccccc1)C(O)(Cn1cncn1)c1ccc(Cl)cc1Cl (stereo in doubt; 166) | 12.5 (≈ 33 µM) | > 100 | 0.04 | 0.1 (≈ 0.264 µM) |  |  |  | 
27 | CC(O)(c1ccccc1)C(O)(Cn1cncn1)c1ccc(Cl)cc1Cl (stereo in doubt; 167) |  |  |  |  | 0.08 | 0.1 (≈ 0.264 µM) | 25 (≈ 66.1 µM) | 50 (≈ 132 µM)
28 | CC(C)C(C)(O)C(O)(Cn1cncn1)c1ccc(Cl)cc1Cl (stereo in doubt; 169) | 50 (≈ 145 µM) | > 100 | 0.08 | 0.1 (≈ 0.29 µM) |  |  |  | 
29 | CCC(O)(c1ccc(F)cc1)C(O)(Cn1cncn1)c1ccc(Cl)cc1 (stereo in doubt; 171) |  | > 100 |  | 0.1 (≈ 0.266 µM) | 0.16 |  | >100 | 
30 | CC(O)(c1ccc(F)cc1)C(O)(Cn1cncn1)c1ccc(Cl)cc1Cl (stereo in doubt; 173) | 25 (≈ 63.1 µM) | > 100 | 0.31 | 0.1 (≈ 0.252 µM) |  |  |  | 
31 | CC(O)(c1ccc(F)cc1)C(O)(Cn1cncn1)c1ccc(Cl)cc1Cl (stereo in doubt; 174) |  |  |  |  | 0.31 | 0.1 (≈ 0.252 µM) | 50 (≈ 126 µM) | 100 (≈ 252 µM)
32 | CC(O)(c1ccc(Cl)cc1)C(O)(Cn1cncn1)c1ccc(Cl)cc1Cl (stereo in doubt; 175) | 25 (≈ 60.6 µM) | > 100 |  | 0.1 (≈ 0.242 µM) | 0.31 |  |  | 
33 | CC(O)(c1ccc(Cl)cc1)C(O)(Cn1cncn1)c1ccc(Cl)cc1Cl (stereo in doubt; 176) |  |  |  |  | 0.63 | 0.1 (≈ 0.242 µM) | 50 (≈ 121 µM) | 50 (≈ 121 µM)
34 | CC(O)(c1ccc(F)cc1)C(O)(Cn1cncn1)c1ccccc1Cl (stereo in doubt; 182) | 12.5 (≈ 34.5 µM) | > 100 | 2.5 | 0.1 (≈ 0.276 µM) |  |  |  | 
35 | CCCCC(O)(c1ccc(F)cc1)C(O)(Cn1cncn1)c1ccccc1Cl (stereo in doubt; 189) | 50 (≈ 124 µM) | > 100 |  | 0.4 (≈ 0.99 µM) | 20 |  |  | 
36 | CCCCC(O)(Cn1cncn1)C(C)(O)c1ccc(Cl)cc1 (stereo in doubt; 191) | > 100 | > 100 | 1.25 | 0.6 (≈ 1.85 µM) |  |  |  | 
37 | CC(O)(c1ccc(Cl)cc1)C(O)(Cn1cncn1)c1ccc(Cl)cc1 (stereo in doubt; 193) |  |  |  |  | 0.36 | 0.1 (≈ 0.264 µM) | 50 (≈ 132 µM) | 100 (≈ 264 µM)
38 | CC(O)(c1ccc(Cl)cc1)C(O)(Cn1cncn1)c1ccc(Cl)cc1 (stereo in doubt; 194) | > 100 | 50 (≈ 132 µM) |  |  | 2.5 | 0.8 (≈ 2.11 µM) |  | 
